Assays:
Histamine H3 receptor [1] = biological target: Histamine H3 receptor (Homo sapiens, UniProt Q9Y5N1); assay: Displacement of [3H]N-alpha-methylhistamine from human cloned histamine H3 receptor expressed in C6 cells; assay type: cell-based
How it was run: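 Radioligand displacement with [3H]N-α-methylhistamine on membranes from C6 cells carrying cloned human H3R. Ki derived from pKi.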

Histamine H3 receptor [2] = biological target: Histamine H3 receptor (Rattus norvegicus, UniProt Q9QYN8); assay: Displacement of [3H]N-alpha-methylhistamine from histamine H3 receptor in rat cortical membranes; assay type: cell membranes, Membrane
How it was run: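 Competitive binding on rat cerebral cortex membranes, displacing the radioligand [3H]N-α-methylhistamine. Ki obtained from pKi. At least 3 independent pKi determinations per compound.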

[3] = AUC (0 to infinity) in rat at 1 mg/kg, po; assay type: ADME, organism-based; parameters: time infinity, dose 1 mg/kg, route oral; conditions: plasma
[4] = Ratio of drug level in brain to plasma in rat at 5 mg/kg, iv; assay type: ADME, organism-based; parameters: dose 5 mg/kg, route intravenous
How it was run: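 Rats given 5 mg/kg intravenously; brain and plasma drug concentrations measured one hour after dosing and expressed as a brain-to-plasma ratio.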

[5] = Oral bioavailability in rat at 1 mg/kg; assay type: ADME, organism-based; conditions: in vivo
[6] = Half life in rat at 1 mg/kg, iv; assay type: ADME, organism-based; parameters: dose 1 mg/kg, route intravenous; conditions: in vivo
[7] = Half life in rat at 1 mg/kg, po; assay type: ADME, organism-based; parameters: dose 1 mg/kg, route oral; conditions: in vivo
[8] = AUC (0 to infinity) in rat at 1 mg/kg, iv; assay type: ADME, organism-based; parameters: time infinity, dose 1 mg/kg, route intravenous; conditions: plasma
[9] = Cmax in rat at 1 mg/kg, po; assay type: ADME, organism-based; parameters: dose 1 mg/kg, route oral; conditions: in vivo
[10] = Volume of distribution in rat at terminal phase at 1 mg/kg, iv; assay type: ADME, organism-based; parameters: dose 1 mg/kg, route intravenous; conditions: in vivo, read-out: Vbeta

Sequence of Histamine H3 receptor (Homo sapiens, UniProt Q9Y5N1) (Q9Y5N1 whole entry): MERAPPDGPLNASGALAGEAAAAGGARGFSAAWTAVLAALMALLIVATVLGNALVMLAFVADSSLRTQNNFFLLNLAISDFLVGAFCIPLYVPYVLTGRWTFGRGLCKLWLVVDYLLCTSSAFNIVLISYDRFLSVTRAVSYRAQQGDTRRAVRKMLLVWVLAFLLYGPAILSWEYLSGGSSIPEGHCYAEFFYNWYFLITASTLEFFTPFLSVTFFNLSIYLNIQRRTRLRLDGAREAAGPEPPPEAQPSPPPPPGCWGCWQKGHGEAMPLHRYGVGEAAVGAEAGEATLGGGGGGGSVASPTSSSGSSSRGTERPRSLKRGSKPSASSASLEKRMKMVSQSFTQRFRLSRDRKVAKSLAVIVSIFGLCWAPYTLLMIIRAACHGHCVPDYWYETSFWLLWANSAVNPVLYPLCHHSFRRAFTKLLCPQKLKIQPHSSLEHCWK
Sequence of Histamine H3 receptor (Rattus norvegicus, UniProt Q9QYN8) (Q9QYN8 whole entry): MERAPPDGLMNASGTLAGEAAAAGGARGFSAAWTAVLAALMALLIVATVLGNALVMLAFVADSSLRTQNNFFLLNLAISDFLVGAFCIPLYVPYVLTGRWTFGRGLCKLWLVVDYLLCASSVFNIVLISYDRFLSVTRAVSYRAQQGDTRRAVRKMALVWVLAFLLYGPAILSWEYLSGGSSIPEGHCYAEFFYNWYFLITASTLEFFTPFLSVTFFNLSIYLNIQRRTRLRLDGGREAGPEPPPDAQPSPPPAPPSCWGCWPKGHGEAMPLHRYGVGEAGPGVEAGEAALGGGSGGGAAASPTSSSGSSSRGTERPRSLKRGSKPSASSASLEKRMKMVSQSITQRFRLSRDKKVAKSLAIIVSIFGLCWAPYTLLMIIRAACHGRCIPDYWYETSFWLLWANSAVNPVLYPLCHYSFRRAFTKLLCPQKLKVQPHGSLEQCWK

Ki (Histamine H3 receptor [1]) [nM] | Ki (Histamine H3 receptor [2]) [nM] | SMILES | further results
2.09 | 25.7 | CCCN(C)CCc1ccc2cc(-c3ccc(C#N)cc3)ccc2c1 | 
2.65 | 45.3 | CN(C)CCc1ccc2cc(-c3ccc(C#N)cc3)ccc2c1 | 
0.24 | 2.48 | C[C@@H]1CCCN1CCc1ccc2cc(-c3ccc(C#N)cc3)ccc2c1 | AUC(0-inf) [3]: 890 ng·h/mL; Kp [4]: 72; bioavailability [5]: 55%; half-life [6]: 6.9 h; half-life [7]: 6.5 h; AUC(0-inf) [8]: 1640 ng·h/mL; Cmax [9]: 48 ng/mL; Vd [10]: 6 L/kg
4.62 | 30.3 | CCN(CCc1ccc2cc(-c3ccc(C#N)cc3)ccc2c1)C(C)C | 
20.1 | 100 | CN(C)[C@@H]1CCN(CCc2ccc3cc(-c4ccc(C#N)cc4)ccc3c2)C1 | 
8.71 | 141 | C[C@@H]1CCCCN1CCc1ccc2cc(-c3ccc(C#N)cc3)ccc2c1 | 
10.5 | 457 | CN(CCO)CCc1ccc2cc(-c3ccc(C#N)cc3)ccc2c1 | 
0.49 | 6.42 | N#Cc1ccc(-c2ccc3cc(CCN4CCCC4)ccc3c2)cc1 | 
27.3 | 233 | CC(C)C1CCCN1CCc1ccc2cc(-c3ccc(C#N)cc3)ccc2c1 (stereo unspecified) | 
0.12 | 3.47 | C[C@H]1CCCN1CCc1ccc2cc(-c3ccc(C#N)cc3)ccc2c1 | 
0.22 | 1.96 | C[C@@H]1CCCN1CCCOc1ccc(-c2ccc(C#N)cc2)cc1 | 
1.09 | 27.9 | CN(CCc1ccc2cc(-c3ccc(C#N)cc3)ccc2c1)C(C)(C)C | 
0.44 | 11 | N#Cc1ccc(-c2ccc3cc(CCN4CCC[C@H]4CO)ccc3c2)cc1 | 
2.89 | 42.8 | N#Cc1ccc(-c2ccc3cc(CCN4CCC[C@@H]4CO)ccc3c2)cc1 | 
273 | 465 | CC(C)CC1CCCN1CCc1ccc2cc(-c3ccc(C#N)cc3)ccc2c1 (stereo unspecified) | 
0.81 | 9.77 | N#Cc1ccc(-c2ccc3cc(CCN4CCC[C@H]4CF)ccc3c2)cc1 | 
3.31 | 66.1 | N#Cc1ccc(-c2ccc3cc(CCN4CC=CC4)ccc3c2)cc1 | 
1.56 | 30.9 | N#Cc1ccc(-c2ccc3cc(CCN4CC[C@@H](O)C4)ccc3c2)cc1 | 
8.61 | 33.7 | CC[C@@H]1CCCN1CCc1ccc2cc(-c3ccc(C#N)cc3)ccc2c1 | 
 |  | C[C@@H]1CCCN1CCc1cc2cc(-c3ccc(C#N)cc3)ccc2o1 | AUC(0-inf) [3]: 349 ng·h/mL; half-life [6]: 5.3 h; half-life [7]: 5.2 h; AUC(0-inf) [8]: 673 ng·h/mL; Cmax [9]: 29 ng/mL; Vd [10]: 12 L/kg
0.84 | 12.5 | CCN(CC)CCc1ccc2cc(-c3ccc(C#N)cc3)ccc2c1 | 
0.18 | 1.24 | CC1CCCN1CCc1ccc2cc(-c3ccc(C#N)cc3)ccc2c1 (stereo unspecified) | 
